A selection: hits, their analogues and other compounds. The true share with any hit is near 2.8%.
NPY-Y2 PAM-ag: potentiators or agonists of human neuropeptide Y receptor Y2. cells expressing NPY-Y2, potentiator/agonist read-out. activation, % at 3.6 µM. AID 1359. 0.45% of 220,000 active. P49146; in the data active = activation above about 27%;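 note: cells stimulated with NPY near EC25 plus isoproterenol at EC100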
Target sequence (P49146 whole entry, looked up): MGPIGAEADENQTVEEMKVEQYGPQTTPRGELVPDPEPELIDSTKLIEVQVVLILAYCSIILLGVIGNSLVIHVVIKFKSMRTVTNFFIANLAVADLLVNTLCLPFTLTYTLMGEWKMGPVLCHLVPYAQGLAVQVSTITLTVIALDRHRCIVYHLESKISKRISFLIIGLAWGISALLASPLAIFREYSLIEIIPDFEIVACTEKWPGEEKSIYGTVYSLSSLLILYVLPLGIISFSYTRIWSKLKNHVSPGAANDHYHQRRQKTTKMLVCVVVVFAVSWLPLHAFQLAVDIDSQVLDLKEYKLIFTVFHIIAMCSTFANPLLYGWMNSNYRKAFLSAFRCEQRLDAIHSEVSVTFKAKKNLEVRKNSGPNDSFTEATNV
NPY Y2 blocker: antagonists of human neuropeptide Y receptor Y2; 0.99% of 140,000 active; P49146; inhibition, % at 2.7 µM; NPY-Y2 expressing cells, antagonist mode; in the data active = inhibition above about 17%
NPY-Y1 PAM-ag: human NPY-Y1 potentiation or agonism, primary screen. NPY-Y1 expressing cells, potentiator/agonist activation. AID 1304. 0.37% of 220,000 active. P25929. activation, % at 3.6 µM; in the data active = activation above about 33%, passing the limit was not always enough;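 note: cells stimulated with NPY at EC10 then isoproterenol at EC100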
PGE2 EP2 inh: inhibitors of human EP2 prostaglandin E2 receptor; P43116; C6 glioma cells expressing human EP2, cAMP TR-FRET; cells stimulated with saturating PGE2; inhibition, % at 25 µM; 0.52% of 260,000 active; AID 1422;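 active = percent inhibition above 40 after rounding to a whole number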;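 note: rat C6 glioma host cells with rolipram phosphodiesterase inhibitor present; the protocol text gives 20 µM as final concentration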
NPY-Y1 antag: blocks the human neuropeptide Y Y1 receptor; AID 1040; P25929; inhibition, % at 3.6 µM; 1% of 200,000 active; HEK293-CNG Y1 cells, membrane potential fluorescence; NPY at EC95, then isoproterenol;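 active = inhibition above the campaign mean inhibition of all tested compounds plus 3 SD, cut at about 20% in these data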
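Material: HEK293 cells co-expressing NPY Y1 receptor and cyclic-nucleotide gated channel. Timing: compound incubation 1 h at room temperature, readout 45 min post-stimulation. Signal: fluorescence, membrane potential probe.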
EP2 mod: EP2 receptor (human) modulation. 0.83% of 260,000 active. EP2-expressing cells, cAMP HTRF FRET, PGE2 co-stimulation. AID 940. induction, % at 25 µM;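 active = compounds whose cAMP rise, as percent of the full-agonist control response, exceeds 60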;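 note: rat C6 glioma line stably carrying human EP2 under a CMV promoter; the protocol text gives 20 µM as final concentration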
NPY-Y2 pot conf: human NPY-Y2 potentiation or agonism, confirmation; shares compounds with NPY-Y2 PAM-ag; cell-based NPY-Y2 potentiator/agonist assay; activation, % at 3.6 µM; 20% of 450 active; AID 1539; in the data active = activation above about 33%
NPY-Y1 potentiator: potentiates or activates NPY-Y1, counter-screen for NPY-Y2 hits | shares compounds with NPY-Y2 PAM-ag | Y1 HEK293-CNG cells, membrane potential fluorescence | activation, % at 3.6 µM | 20% of 450 active; in the data active = activation above about 45%;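 note: cells stimulated with submaximal NPY then isoproterenol with phosphodiesterase inhibitor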
NPY-Y1 agonist 2: activates human NPY-Y1, counter-screen for NPY-Y2 potentiators | shares compounds with NPY-Y2 PAM-ag | HEK293 Y1-CNGC, membrane potential fluorescence, agonism | activation, % at 3.6 µM | 37% of 450 active;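 active = activation above the mean of DMSO-only control wells plus 3 SD, cut at about 18% in these data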;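 note: cells stimulated with 1 µM isoproterenol plus the PDE inhibitor Ro 20-1724; Y1 agonists lower the membrane potential dye signal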
CNGC inh: cyclic nucleotide gated channel inhibition as counter-screen | shares compounds with NPY-Y2 PAM-ag | HEK293-CNG parental, isoproterenol cAMP, membrane potential fluorescence | inhibition, % at 3.6 µM | 32% of 450 active | AID 1703;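 active = inhibition above the control-well mean plus 3 SD of those wells, cut at about 22% in these data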
Y2 agonist ctr: activates human NPY-Y2 receptor in potentiator counter-screen | shares compounds with NPY-Y2 PAM-ag | HEK293 Y2/CNGC cells, membrane potential fluorescence, agonist mode | activation, % at 3.6 µM | 56% of 450 active | AID 1710;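 active = activation above the mean of solvent-only control wells plus 3 SD, cut at about 10% in these data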;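 note: cells stimulated by isoproterenol with no NPY added so direct agonism is tested; agonism lowers probe fluorescence through less cAMP and CNG channel opening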
Hits are given with their value; - = inactive; . = no result given.

SMILES | NPY-Y2 PAM-ag | NPY Y2 blocker | NPY-Y1 PAM-ag | PGE2 EP2 inh | NPY-Y1 antag | EP2 mod | NPY-Y2 pot conf | NPY-Y1 potentiator | NPY-Y1 agonist 2 | CNGC inh | Y2 agonist ctr
CC(C)Sc1cc(N2CCCC2)nc(-c2ccccc2)n1 | - | - | - | - | - | - | . | . | . | . | .
Cc1ccc(C)c2[nH]c(=O)c(C(c3nnnn3CCc3ccccc3)N3CCOCC3)cc12 (centres undefined) | - | - | - | - | - | - | . | . | . | . | .
CN(CC1CCCO1)S(=O)(=O)c1ccc(C(=O)Nc2nc3cc4c(cc3s2)OCO4)cc1 (centres undefined) | 43.3 | - | - | . | - | . | - | - | - | - | -
CCCN1C2CCCC1CC(NC(=O)Nc1ccc(C(C)C)cc1)C2 (centres undefined) | 34 | - | - | - | - | - | - | - | 19 | 28 | 24
CCC(CC)COC(=O)C(C#N)c1nc2ccccc2nc1N1CCN(CC)CC1 (centres undefined) | 30.9 | - | - | - | - | - | 51.7 | 56.9 | 32.7 | 46.4 | 64.2
CCN(Cc1ccccc1)C(c1cc2ccc(C)cc2[nH]c1=O)c1nnnn1C1CCCC1 (centres undefined) | . | . | . | - | . | - | . | . | . | . | .
COC(C(=O)N1CCC(c2[nH]ncc2-c2cc(C)no2)CC1)c1ccccc1 (centres undefined) | . | . | . | . | . | - | . | . | . | . | .
COc1ccc([C@@H]2CN(C(=O)CCc3ccccc3)C[C@H]2C(=O)O)cc1 | . | . | . | . | . | - | . | . | . | . | .
CCc1nc(NCC(C)C)c(C#N)c2c1COC(C)(C)C2 | 38 | - | - | - | - | - | - | - | - | - | -
COC(=O)CN1C(=S)N(c2ccc(Cl)cc2)C(=O)C1CC(=O)Nc1ccc(Cl)cc1 (centres undefined) | 54.7 | - | - | . | - | - | 48.8 | 71.6 | 67.5 | 59.8 | 66.9
CCC(c1nnnn1C1CCCCC1)N(Cc1ccco1)Cc1cc2ccc(OC)cc2[nH]c1=O (centres undefined) | - | - | - | - | - | - | . | . | . | . | .
COc1cccc(C(=O)N2CCN(Cc3ccccc3)CC2)c1OC | . | . | . | - | . | - | . | . | . | . | .
CCCn1c(CCC(=O)O)nc2cc(S(N)(=O)=O)ccc21 | 104 | . | - | - | . | - | - | - | - | - | -
COc1ccc(NS(=O)(=O)c2cnc[nH]2)cc1 | 30 | . | - | - | - | - | - | - | - | - | -
Cn1c(=O)n(C)c2cc(CN(CCCn3ccnc3)Cc3ccccc3Cl)ccc21 | . | . | . | - | . | - | . | . | . | . | .
Nc1nnc(CC(=O)Nc2ccccc2)s1 | 47.1 | . | - | - | . | - | - | - | - | - | -
COc1ccc(S(=O)(=O)Nc2ccc(S(=O)(=O)Nc3ccc(F)cc3)cc2)cc1C | 34 | - | - | - | - | - | - | - | 27 | 23 | 21
CCN1C(=O)C2(C(C#N)=C(N)Oc3n[nH]c(-c4ccc(Cl)cc4)c32)c2ccccc21 (centres undefined) | 39 | - | - | - | - | - | 44 | 58 | 51 | 24 | 36
Cn1c(N)c(C(=O)N/N=C/c2ccccc2)sc1=S | 40 | . | - | - | . | - | - | - | 23 | 33 | 17
CCOC(=O)N(NC(=O)C(O)(C(C)C)C(C)C)c1ccccc1 | - | . | - | - | - | - | . | . | . | . | .
O=C1c2cccc3cccc(c23)C(=O)N1CC1CCN(CC(O)COCc2ccc3c(c2)OCO3)CC1 (centres undefined) | 49.8 | - | - | - | - | - | 74.6 | 89.7 | 21.4 | - | 64.8
COc1cccc(N(C(=O)c2cnsn2)C(C(=O)NC2CCCCC2)c2ccccc2)c1 (centres undefined) | . | . | . | - | . | - | . | . | . | . | .
Cc1cc(C)c2sc(N(CCCN(C)C)C(=O)c3ccc(Br)s3)nc2c1 | 37 | . | - | - | - | - | 74 | 88 | 67 | 75 | 81
CCOP(=O)(c1ccccc1)c1nc(-c2ccccc2C)oc1NCc1ccccc1 (centres undefined) | - | . | - | - | . | - | . | . | . | . | .
O=C(CC1C(=O)NCCN1C(=O)Nc1ccccc1)Nc1ccc(F)cc1 (centres undefined) | - | . | - | - | . | - | . | . | . | . | .
COc1ccc(NC(=O)C(=S)NC2CCCCC2)cc1 | 31 | . | - | - | - | - | - | - | - | - | -

Screens from PubChem.
